The source of these data is publication PMC12394898 (Chemical Science, 2025).

Data set [1] relates to organoids from colon cancer tissues (CRC-PDTO1-4). Kind of data set: Patient-Derived Organoid cytotoxicity assay. In kind it is cell-based, human. The method in brief:
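Patient-derived colorectal cancer tumor organoids (3D model) came from the C.R.O. biobank. Oxaliplatin, the standard treatment, served as positive control. Dose-response IC50 values were obtained per organoid line.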

Data set [2] has as its system HT-29. To be noted: read-out: average IC50 in HT-29 colon cancer cells; literature value; cited from earlier work.
The subject of another data set is A-549. The experiment in a line: Cytotoxic activity, crystal violet staining. To be noted: read-out: IC50 A-549, A-549 cells, 72 hours incubation. In kind it is cell-based, human.
In data set [3] the test system is HT-29. The experiment in a line: Cytotoxic activity, crystal violet staining. In kind it is cell-based, human. To be noted: read-out: IC50 HT-29, HT-29 cells, 72 hours incubation.
A further data set has as its system MCF-7. Kind of data set: Cytotoxic activity, crystal violet staining. In kind it is cell-based, human. The settings on record: read-out: IC50 MCF-7, MCF-7 cells, 96 hours incubation.
Data set [4] has as its system A2780. Kind of data set: Cytotoxicity on ovarian cancer cell line. To be noted: read-out: IC50 A2780. In kind it is cell-based, human.
Data set [5] concerns organoids from HGSOC tissues (HGSOC-PDTO1-4). The experiment in a line: Patient-Derived Organoid cytotoxicity assay. In kind it is cell-based, human. The method in brief: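 Patient-derived high-grade serous ovarian cancer tumor organoids (3D model) came from the C.R.O. biobank. Carboplatin, the standard treatment, served as positive control. Dose-response IC50 values were obtained per organoid line.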

The target of data set [6] is T1, recombinant human TrxR (TrxR1) (Homo sapiens, UniProt Q16881).
T1 sequence (Q16881 1-499 isoform Q16881-5): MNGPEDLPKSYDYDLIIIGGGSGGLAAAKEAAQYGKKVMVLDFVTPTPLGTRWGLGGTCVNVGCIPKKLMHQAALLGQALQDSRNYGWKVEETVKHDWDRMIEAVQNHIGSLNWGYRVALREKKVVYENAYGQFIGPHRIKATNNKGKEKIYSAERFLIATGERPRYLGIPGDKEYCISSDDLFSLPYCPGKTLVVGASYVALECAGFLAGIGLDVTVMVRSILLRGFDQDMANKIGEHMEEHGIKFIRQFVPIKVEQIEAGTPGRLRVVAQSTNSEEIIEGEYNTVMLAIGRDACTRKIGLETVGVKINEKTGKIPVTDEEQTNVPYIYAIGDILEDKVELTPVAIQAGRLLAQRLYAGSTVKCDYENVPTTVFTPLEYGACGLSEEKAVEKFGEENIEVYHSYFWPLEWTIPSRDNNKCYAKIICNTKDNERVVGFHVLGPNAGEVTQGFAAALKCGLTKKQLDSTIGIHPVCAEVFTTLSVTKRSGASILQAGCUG
The experiment in a line: Thioredoxin reductase inhibition assay. It counts as biochemical.

A further data set in a line: Stability in water. In kind it is physicochemical. The settings on record: 4 mg in DMSO-d6 (0.4 mL) diluted with D2O to 0.5 mL, 48 hours.
Data set [7] relates to A2780. To be noted: read-out: average IC50 in A2780 ovarian cancer cells; literature value; cited from earlier work.
Setting [8] is: read-out: IC50 CRC-PDTO1, organoid CRC-PDTO1, 96 hours of treatment.
[9] abbreviates: read-out: IC50 CRC-PDTO2, organoid CRC-PDTO2, 96 hours of treatment.
[10] abbreviates: read-out: IC50 CRC-PDTO3, organoid CRC-PDTO3, 96 hours of treatment.
The mark [11] stands for this setting: read-out: IC50 CRC-PDTO4, organoid CRC-PDTO4, 96 hours of treatment.
[12] abbreviates: 50 μM for 96 hours, compared to non-treated controls.
Where [13] appears, read: read-out: IC50 HGSOC-PDTO1, organoid HGSOC-PDTO1, 96 hours of treatment.
Setting [14] is: read-out: IC50 HGSOC-PDTO2, organoid HGSOC-PDTO2, 96 hours of treatment.
[15] abbreviates: read-out: IC50 HGSOC-PDTO3, organoid HGSOC-PDTO3, 96 hours of treatment.
Setting [16] is: read-out: IC50 HGSOC-PDTO4, organoid HGSOC-PDTO4, 96 hours of treatment.

The term IC50 denotes the midpoint of a concentration-inhibition curve.

Where two headings read alike, the source gives them in different places.

For the molecule `O=C1[O][Pt]2([NH][C@@H]3CCCC[C@H]3[NH]2)[O]C1=O` [Oxaliplatin, reference compound], the IC50 in [1] (setting [8]) is 1.4 ± 0.9 µM; in [1] (setting [9]) it was 4 ± 1 µM; in data set [1] (setting [10]), above 100 µM; in [1] (setting [11]), above 100 µM; in the data set on HT-29 [2] it was 7 µM.
On to [Au(MonoIPent)Se(C6H5)] [1m], for which the IC50 was found to be 0.27 ± 0.03 µM in the data set on A-549; 0.35 ± 0.05 µM with HT-29 [3]; 0.27 ± 0.04 µM with MCF-7; 0.4 ± 0.1 µM with A2780 [4]; 13 ± 9 µM in data set [1] (setting [8]); 6 ± 2 µM in data set [1] (setting [9]). Further, the IC50 was 3.4 ± 0.5 µM in data set [1] (setting [10]); 9 ± 5 µM in data set [1] (setting [11]); 17 ± 8 µM in [5] (setting [13]); 4 ± 2 µM in [5] (setting [14]); 6 ± 2 µM in [5] (setting [15]); 7 ± 5 µM in data set [5] (setting [16]). Also, in [6] (read-out: TrxR inhibition average IC50, recombinant human TrxR, 75 min at 37 °C), the IC50 amounted to 0.18 ± 0.05 µM. Further, the “brightfield appearance of CRC PDTOs after treatment” value in data set [1] (setting [12]) was “visible reductions in organoid size, density, and structural integrity”. Moreover, in [5] (setting [12]), the “brightfield appearance of HGSOC PDTOs after treatment” value was “visible reductions in organoid size, density, and structural integrity”. Moreover, the stability in water entry in the data set “Stability in water” is on record as “No change”.
With `Cc1cc(C(c2ccccc2)c2ccccc2)c(-n2ccn(-c3c(C(c4ccccc4)c4ccccc4)cc(C)cc3C(c3ccccc3)c3ccccc3)[c]2=[Au][Se]c2ccccc2)c(C(c2ccccc2)c2ccccc2)c1` [1c, [Au(IPr*)Se(C6H5)]], the IC50 in the data set on A-549, with HT-29 [3] and in the data set on MCF-7 was above 100 µM each time.
`Cc1cc(C)c(N2CCN(c3c(C)cc(C)cc3C)[C]2=[Au][Se]c2ccccc2)c(C)c1` [1k, [Au(SIMes)Se(C6H5)]]: the figures for the IC50 in the data set on A-549, in the data set with HT-29 [3] and in the data set with MCF-7 were 6.3 ± 0.6 µM, 9.9 ± 0.3 µM and 4.4 ± 0.1 µM, respectively.
On the same counts, the results for [Au(MeIPr)Se(C6H5)] [1g] are 1.5 ± 0.3 µM, 2.2 ± 0.5 µM and 2.4 ± 0.5 µM.
As for `CC(C)c1cccc(C(C)C)c1-n1ccn(-c2c(C(C)C)cccc2C(C)C)[c]1=[Au][Se]c1ccccc1` [1a, [Au(IPr)Se(C6H5)]], the values for the IC50 in the data set with A-549, in the data set on HT-29 [3] and in the data set with MCF-7 were 4.5 ± 0.9 µM, 3.1 ± 0.5 µM and 3.6 ± 0.5 µM, respectively. Also, in data set [6] (highest applied dosage of 100 μM), the “inhibition of the enzyme (TrxR1)” value is listed as “did not show any inhibition”. Also, in the data set “Stability in water”, the stability in water result is reported as “No change”.
For the molecule `CCC(CC)c1cccc(C(CC)CC)c1-n1ccn(-c2c(C(CC)CC)cccc2C(CC)CC)[c]1=[Au][Se]c1ccccc1` [1l, [Au(IPent)Se(C6H5)]], the IC50 in the data set with A-549, in the data set with HT-29 [3] and in the data set on MCF-7 was above 100 µM each time.
Regarding `N.N.O=C([O-])C1(C(=O)[O-])CCC1.[Pt+2]` [Carboplatin, reference compound], the half-inhibitory concentration (IC50) is 3.5 ± 0.7 µM in data set [5] (setting [13]); 3 ± 1 µM in [5] (setting [14]); above 100 µM in [5] (setting [15]); above 100 µM in data set [5] (setting [16]); 8 µM in the data set on A2780 [7].
Regarding `CC(C)c1cccc(C(C)C)c1N1CCN(c2c(C(C)C)cccc2C(C)C)[C]1=[Au][Se]c1ccccc1` [1b, [Au(SIPr)Se(C6H5)]], the IC50 in the data set with A-549, with HT-29 [3] and in the data set on MCF-7 was above 100 µM throughout.
Take `CC(=O)OC[C@H]1O[C@@H]([S-])[C@H](OC(C)=O)[C@@H](OC(C)=O)[C@@H]1OC(C)=O.CCP(CC)CC.[Au+]` [Auranofin, reference compound]: the IC50 stood at 3.7 ± 0.4 µM in the data set on A-549, 4.9 ± 0.5 µM in the data set with HT-29 [3] and 1.5 ± 0.2 µM with MCF-7.
Taken in the same sequence, the figures for [Au(BzIPr)Se(C6H5)] [1f] were 0.32 ± 0.04 µM, 1.08 ± 0.05 µM and 1.9 ± 0.4 µM.
As for `N.N.[Cl][Pt][Cl]` [Cisplatin, reference compound], the IC50 in the data set on A-549 was 3 ± 0.4 µM; in the data set with HT-29 [3], 7 ± 0.5 µM; in the data set on MCF-7, 5.3 ± 0.8 µM; in the data set on A2780 [4], 1 µM.
As for [Au(PPh3)Se(C6H5)] [1o], the IC50 in the data set with A-549 was 2.9 ± 0.4 µM; with HT-29 [3], 2.8 ± 0.2 µM; in the data set on MCF-7, 1.7 ± 0.08 µM.
On the same counts, the results for `Cc1c(C)n(-c2c(C(C)C)cccc2C(C)C)[c](=[Au][Se]c2ccccc2)n1-c1c(C(C)C)cccc1C(C)C` [1d, [Au(IPr^Me)Se(C6H5)]] are above 100 µM, above 100 µM and 6.1 ± 0.3 µM.
On the same counts, the results for [Au(ImPyIPr)Se(C6H5)] [1i] are 5.97 ± 0.08 µM, 12.6 ± 0.8 µM and 4.3 ± 0.4 µM.
As for [Au(MeIMes)Se(C6H5)] [1h], the IC50 with A-549 was 4 ± 0.5 µM; with HT-29 [3], 4 ± 1 µM; in the data set with MCF-7, 3.4 ± 0.6 µM.
Consider [Au(IPr)Se(C6H4CF3)] [2a], for which the IC50 with A-549 came out at 55 ± 10 µM; with HT-29 [3], 88 ± 8 µM; with MCF-7 it was 48 ± 5 µM.
Taken in the same sequence, the figures for `CC(C)c1cccc(C(C)C)c1-n1ccn(-c2c(C(C)C)cccc2C(C)C)[c]1=[Cu][Se]c1ccccc1` [1p, [Cu(IPr)Se(C6H5)]] were 0.7 ± 0.1 µM, 1 ± 0.3 µM and 0.4 ± 0.3 µM.
On the same counts, the results for `CC(C)c1cccc(C(C)C)c1-n1ccn(-c2c(C(C)C)cccc2C(C)C)[c]1=[Ag][Se]c1ccccc1` [1q, [Ag(IPr)Se(C6H5)]] are 0.8 ± 0.1 µM, 1.2 ± 0.3 µM and 0.9 ± 0.2 µM.
